Experimental data as given in ChEMBL document CHEMBL1145837, “Design and synthesis of 4,6-di-tert-butyl-2,3-dihydro-5-benzofuranols as a novel series of antiatherogenic antioxidants” (J Med Chem, 2003).

Legend:
[1] = Inhibition of MCLA chemiluminescence generated by autoxidation of linoleic acid
How it was run: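 Linoleic acid peroxyl radicals from autoxidation of 1 mM linoleic acid in 1-butanol with 10 μM MCLA, 10 min at 37 °C under air; quenching measured as change in MCLA chemiluminescence after compound addition; IC50 derived; duplicate or more.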

Oryctolagus cuniculus [2] = organism: Oryctolagus cuniculus; assay: Inhibition of LDL oxidation induced by cupric ions (CuSO4) at 1 uM expressed as % control.; assay type: functional
How it was run: (§1)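 Rabbit LDL (d 1.019–1.063 g/mL, sequential ultracentrifugation) at 200 μg/mL with compound at stated concentration, oxidized by soybean lipoxygenase type-IS or CuSO4 at 37 °C for 24 h in CO2 incubator. Read-out: TBARS and LDL fluorescence by gel permeation chromatography (0.1 M NaCl, 0.05 M Tris pH 7.4); expressed as % of control; duplicate or more.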

Oryctolagus cuniculus [3] = organism: Oryctolagus cuniculus; assay: Inhibition of LDL oxidation induced by cupric ions (CuSO4) at 10 uM expressed as % control.; assay type: functional; how it was run: as §1
[4] = target: T1, Seed linoleate 13S-lipoxygenase-1 (Glycine max) (UniProt P08170); assay: Inhibition of LDL oxidation induced by soybean lipoxygenase (SLO) at 5 uM expressed as % control.; assay type: functional; how it was run: as §1
T1 sequence (whole entry): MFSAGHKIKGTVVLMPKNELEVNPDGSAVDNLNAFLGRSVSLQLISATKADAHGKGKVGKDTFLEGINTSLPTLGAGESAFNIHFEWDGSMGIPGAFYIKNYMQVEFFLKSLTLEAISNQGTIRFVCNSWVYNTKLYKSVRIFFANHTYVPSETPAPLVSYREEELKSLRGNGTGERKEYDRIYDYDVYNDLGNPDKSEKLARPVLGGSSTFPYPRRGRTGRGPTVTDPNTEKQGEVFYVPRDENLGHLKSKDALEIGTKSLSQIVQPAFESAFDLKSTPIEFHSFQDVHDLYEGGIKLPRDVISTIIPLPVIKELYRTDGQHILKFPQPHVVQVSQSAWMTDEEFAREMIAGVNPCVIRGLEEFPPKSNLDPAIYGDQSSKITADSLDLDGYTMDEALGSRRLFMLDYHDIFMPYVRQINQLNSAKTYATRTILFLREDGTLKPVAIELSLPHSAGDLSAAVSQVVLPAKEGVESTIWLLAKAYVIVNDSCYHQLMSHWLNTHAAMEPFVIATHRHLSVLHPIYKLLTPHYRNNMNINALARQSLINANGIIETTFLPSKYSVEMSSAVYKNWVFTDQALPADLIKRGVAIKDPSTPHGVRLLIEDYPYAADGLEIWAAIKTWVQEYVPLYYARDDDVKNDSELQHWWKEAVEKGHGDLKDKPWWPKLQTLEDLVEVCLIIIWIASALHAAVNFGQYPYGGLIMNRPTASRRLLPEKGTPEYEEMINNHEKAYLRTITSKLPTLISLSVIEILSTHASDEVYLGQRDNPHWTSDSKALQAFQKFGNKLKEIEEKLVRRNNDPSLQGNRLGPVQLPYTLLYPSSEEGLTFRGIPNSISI

[5] = target: T1, Seed linoleate 13S-lipoxygenase-1 (Glycine max); assay: Inhibition of LDL oxidation induced by soybean lipoxygenase (SLO) at 0.5 uM expressed as % control.; assay type: functional; how it was run: as §1
Oryctolagus cuniculus [6] = assay: Distribution of compound into VLDL lipoprotein fraction of WHHL Rabbit's plasma after oral administration; assay type: ADME, organism-based; settings: in vivo
How it was run: (§2)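 WHHL rabbits given test compound orally (250 mg/kg) once daily for 9 days; at 24 h after final dose plasma lipoproteins isolated by Havel procedure, EtOAc-extracted, compound content per mg lipoprotein measured by reverse-phase HPLC. Mean ± range, n = 2.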

Oryctolagus cuniculus [7] = assay: Distribution of compound into LDL lipoprotein fraction of WHHL Rabbit's plasma after oral administration; assay type: ADME, organism-based; settings: in vivo; how it was run: as §2
Oryctolagus cuniculus [8] = assay: Distribution of compound into HDL lipoprotein fraction of WHHL Rabbit's plasma after oral administration; assay type: ADME, organism-based; settings: in vivo; how it was run: as §2
Oryctolagus cuniculus [9] = assay: Distribution of compound into HDL lipoprotein fraction of WHHL Rabbit's plasma after oral administration; ND means not detected; assay type: ADME, organism-based; settings: in vivo; how it was run: as §2

| SMILES | IC50 [1] [µM] | LDL oxidation remaining, % of control (Oryctolagus cuniculus [2]) [%] | LDL oxidation remaining, % of control (Oryctolagus cuniculus [3]) [%] | LDL oxidation remaining, % of control [4] [%] | LDL oxidation remaining, % of control [5] [%] | VLDL (Oryctolagus cuniculus [6]) [µg/mg] | LDL (Oryctolagus cuniculus [7]) [µg/mg] | HDL (Oryctolagus cuniculus [8]) [µg/mg] | HDL (Oryctolagus cuniculus [9]) |
| --- | --- | --- | --- | --- | --- | --- | --- | --- | --- |
| CC(C)(C)c1cc2c(c(C(C)(C)C)c1O)CC1(CCCCCC1)O2 | 7.9 | 91 | 9 | 2.3 | 93.4 |  |  |  |  |
| CC(C)(Sc1cc(C(C)(C)C)c(O)c(C(C)(C)C)c1)Sc1cc(C(C)(C)C)c(O)c(C(C)(C)C)c1 [PROBUCOL] | 165 | 87 | 28 | 14 | 73.9 | 5.48 | 2.57 | 0.44 |  |
| CC(C)(C)c1cc2c(c(C(C)(C)C)c1O)CC1(CCCCCCC1)O2 | 9.4 | 92 | 22 | 9 | 97.2 |  |  |  |  |
| CC(C)(C)c1cc2c(c(C(C)(C)C)c1O)CCO2 | 7.2 | 53 | 11 | 6.9 | 36 |  |  |  |  |
| CC(C)(C)c1cc2c(c(C(C)(C)C)c1O)CC1(CCCC1)O2 | 6.6 | 85 | 12 | 0.4 | 46.2 |  |  |  |  |
| CC(C)(C)c1cc2c(c(C(C)(C)C)c1O)CC(C(C)(C)C)O2 (stereo unspecified) | 8.4 | 74 | 11 | 1.8 | 99 | 27.69 | 5.08 |  | Not detected |
| CCCCC1(CCCC)Cc2c(cc(C(C)(C)C)c(O)c2C(C)(C)C)O1 | 7.9 | 82 | 12 | 0.5 | 51.5 | 57.07 | 11.04 | 3.22 |  |
| CC(C)CCC1(CCC(C)C)Cc2c(cc(C(C)(C)C)c(O)c2C(C)(C)C)O1 | 5.7 | 78 | 23 | 7.1 | 91.5 | 25.64 | 9.34 |  | Not detected |
| CCCCCCC1(CCCCCC)Cc2c(cc(C(C)(C)C)c(O)c2C(C)(C)C)O1 |  | 86 | 23 | 2.7 | 75.5 |  |  |  |  |
| CCCCCCCCC1(CCCCCCCC)Cc2c(cc(C(C)(C)C)c(O)c2C(C)(C)C)O1 | 5.6 | 85 | 72 | 11.3 | 89.8 | 1.16 | 0.36 |  | Not detected |
| CCC1(CC)Cc2c(cc(C(C)(C)C)c(O)c2C(C)(C)C)O1 | 4.3 | 77 | 10 | 1.3 | 9.4 |  |  |  |  |
| CC(C)(C)c1cc2c(c(C(C)(C)C)c1O)CC1(CCOCC1)O2 | 8.2 | 87 | 22 | 4.7 | 71.8 |  |  |  |  |
| CCCC1(CCC)Cc2c(cc(C(C)(C)C)c(O)c2C(C)(C)C)O1 | 4 | 87 | 13 | 0 | 33.3 |  |  |  |  |
| CC(C)(C)c1cc2c(c(C(C)(C)C)c1O)CC(Cc1ccccc1)(Cc1ccccc1)O2 | 10.6 | 93 | 11 | 3.6 | 63.5 |  |  |  |  |
| CCCCCCCC1(CCCCCCC)Cc2c(cc(C(C)(C)C)c(O)c2C(C)(C)C)O1 |  | 89 | 83 | 18.5 | 88.4 |  |  |  |  |
| CC(C)(C)c1cc2c(c(C(C)(C)C)c1O)CC1(CCCCC1)O2 | 9.3 | 77 | 16 | 0 | 34.1 |  |  |  |  |
| CCCCCC1(CCCCC)Cc2c(cc(C(C)(C)C)c(O)c2C(C)(C)C)O1 [BO-653] | 4.6 | 96 | 42 | 4.6 | 60.9 | 119.25 | 28.6 | 2.98 |  |
| CC1(C)Cc2c(cc(C(C)(C)C)c(O)c2C(C)(C)C)O1 | 6.7 | 56 | 10 | 1.8 | 39.8 |  |  |  |  |
